Compound activity from PubChem BioAssay.
An excerpt weighted towards active compounds, which were near 27% of everything screened.
HIV Rev-RRE inh = inhibitors of HIV-1 Rev-RRE RNA interaction. P05866. AID 704. inhibition, % at 8 µM. Rev peptide-RRE RNA binding, FRET. hit rate 0.79% among 97,000;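 active = inhibition above the screen-wide mean plus 3 SD, cut at about 35% in these data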;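 note: 0% = median DMSO wells and 100% = median Neomycin B control wells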
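Probe or stimulus: fluorescein-Rev peptide as binding partner; assay system: Cy5-tagged RRE RNA duplex with fluorescein-tagged Rev peptide; timing: 5 min compound–RNA preincubation, then 15 min with peptide, 25 °C; medium: HEPES pH 7.5 buffer with KCl, MgCl2, NaCl and EDTA; signal: fluorescein-to-Cy5 FRET, 480 nm excitation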
CYP2C19 inhib = human CYP2C19 inhibition; P33261; CYP2C19 Supersomes, luciferin-H EGE luminescence, 30 min; inhibition, % at 5 µM; hit rate 21% among 96,000; AID 778;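 active = CYP2C19 inhibition above a set limit at 5 µM in the primary screen, cut at about 50% in these data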;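 note: plate controls were negative control wells for no effect and 2.5 mM tranylcypromine positive control for full effect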
CYP2C19 activ = increases human CYP2C19 enzyme activity. 96,000 tested, under 10 active. recombinant CYP2C19, luciferin-H EGE luminescence; hits give high values; 0 = fully inhibited enzyme, 1 = untreated enzyme. P33261. AID 1025. activation factor at 5 µM;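 active = activation factor of at least 2 at 5 µM in the primary screen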;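 note: 0 = wells with 2.5 mM tranylcypromine and 1 = vehicle-only wells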
CYP2C9 act = activators of human CYP2C9. P11712. recombinant CYP2C9, luciferin-H conversion, luminescence; hits give high values; factor 1 = untreated enzyme, 0 = blocked. activation factor at 5 µM. hit rate 1.4% among 96,000. AID 1024;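 active = activation factor of 2 or more for CYP2C9 at a 5 µM dose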;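 note: 0 = sulfaphenazole-blocked wells and 1 = vehicle-only wells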
Cav32 inh = blocks human Cav3.2 T-type calcium channel; O95180; Cav3.2-expressing cells, Fluo-4 calcium fluorescence FDSS; hits give low values; B-score at 10 µM; hit rate 4% among 100,000; AID 449739;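 active = single-dose well whose peak fluorescence ratio is a statistical outlier from its plate by either plate-standardised score or position-corrected B-score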
CYP2C9 inhib = blocks human cytochrome P450 2C9; P11712; CYP2C9 Supersomes, luciferin-H conversion, luminescence; inhibition, % at 5 µM; hit rate 20% among 96,000; AID 777;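 active = blocking of liver enzyme CYP2C9 beyond about 50% at 5 µM, limit read from the data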
The depositor's hits bear a star; nt = no result given.

SMILES	HIV Rev-RRE inh	CYP2C19 inhib	CYP2C19 activ	CYP2C9 act	Cav32 inh	CYP2C9 inhib
CC(C)Cn1c(-c2ccccc2)nc(=S)c2c1CCCC2	-1	-1	1	0.7	0.99	27
COCCCn1c(SCC(=O)OC2CCCCC2)nnc1-c1ccco1	-1	22	0.8	2.2*	-0.64	-123
C=CCn1c(SCC(N)=O)nnc1-c1cccc(Br)c1	7	21	0.8	1	0.68	3
C=CCn1c(NCCO)nc2sc3c(c2c1=O)CCC3	nt	13	0.9	0.9	-0.068	9
CC(C)CCOP(=O)(c1ccc(N(C)C)cc1)C(O)c1ccccc1F (configuration not stated)	-3	74*	0.3	0.5	nt	48
CCCCNC(=O)CCCn1c(=S)[nH]c2cc3c(cc2c1=O)OCO3	9	15	0.9	0.4	nt	59*
O=C(Nc1cccc(Cl)c1)Nc1ccccc1C(=O)NCc1ccco1	21	14	0.9	0.4	-0.31	58*
CCn1c(SCC#N)nc2c(c1=O)C1(CCCC1)Cc1ccccc1-2	5	60*	0.4	0.1	-6.9*	89*
O=C(CCNS(=O)(=O)c1cccs1)N1CCc2ccccc2C1	4	59*	0.4	1	1.1	3
CCCCCCN(C(=O)CCCCCN1C(=O)NC(c2ccc(-c3ccccc3)cc2)C(C(=O)OCc2ccccc2)=C1C)C(C(=O)NCCCC)c1ccc(O)cc1 (configuration not stated)	nt	nt	nt	nt	-0.78	nt
CCOC(=O)Cn1c(=O)oc2cc(S(=O)(=O)NCCCc3ccccc3)ccc21	18	34	0.7	0.3	-1.8	68*
Cc1ccccc1S(=O)(=O)Nc1nc2ccccc2nc1NCCO	6	19	0.8	0	0.094	100*
COc1ccccc1OCc1nc(Cc2ccc(Cl)cc2)no1	17	94*	0.1	1.3	-5.2*	-33
O=C(NC1CCCCC1)c1cccs1	9	-2	1	1	-0.2	4
COc1ccc(C2=CC(=O)CCC2)cc1	nt	nt	nt	nt	1.2	nt
C=C(C)Cn1c(N2CCC(Cc3ccccc3)CC2)nc2c1c(=O)[nH]c(=O)n2C	7	nt	nt	nt	-4*	nt
COc1ccc(CCNc2cc(=O)[nH]c(N)n2)cc1	10	3	1	1.1	0.15	-14
CC1CC1C(=O)Nc1nc(-c2ccccc2)cs1 (configuration not stated)	2	16	0.8	0.6	-4*	40
COc1ccc2oc(C(=O)OCC(=O)NC(=O)NC(C)C)c(C)c2c1	12	14	0.9	0.9	-1.5	9
Cc1ccccc1NC(=O)NCCCN1CCN(c2ccccc2)CC1	-6	8	0.9	0.6	1.8	39
COc1ccc(-c2nc(C(N)=O)c3[nH]c(=O)n(-c4ccccc4OC)c3n2)c(OC)c1	17	13	0.9	0.8	nt	19
Cc1ccc(C(=O)N/C(=C/c2ccco2)C(=O)Nc2cccc(C)c2)cc1	16	51*	0.5	0.1	-0.19	90*
CCCCOC(=O)Cn1cnc2ccc(Br)cc2c1=O	4	30	0.7	0.8	-0.94	24
c1ccc2c(c1)c1c3n2CCNC3CCC1 (configuration not stated)	-1	4	1	1	0.61	1
Cc1cc(=O)[nH]c(SCCCOc2ccccc2Cl)n1	-2	45	0.5	0.7	-1.2	29
SMILES	HIV Rev-RRE inh	CYP2C19 inhib	CYP2C19 activ	CYP2C9 act	Cav32 inh	CYP2C9 inhib
CNC(=O)[C@@H]1C[C@H]1[C@@H](NC(=O)CNC(=O)OCc1ccccc1)c1ccccc1	nt	nt	nt	nt	1.6	nt
CCSc1nnc2n(N)c(=O)c3ccccc3n12	3	-4	1	1.1	0.71	-9
Cc1ccc2c(c1)NC(=O)C(CC(=O)NCCCN1CCCC1)O2 (configuration not stated)	6	-2	1	1	0.044	4
CCCNc1nc(C)cc(-c2cc(C(=O)NCc3ccccc3)on2)n1	nt	nt	nt	nt	0.2	nt
CC[C@@H]1CC=C[C@H]2[C@H]1C(=O)N(Cc1ccccc1)[C@H]2c1ccc(OC)c(Cl)c1	nt	nt	nt	nt	-0.71	nt
Cc1sc(NC(=O)c2cccs2)c(C(N)=O)c1C	8	66*	0.3	0.2	0.56	81*
CC(C)(CSc1nncn1N)NS(=O)(=O)c1ccc(Cl)cc1	8	95*	0.1	0.5	0.38	51*
